Measurements as given in ChEMBL document CHEMBL1133650, “Gold(III) complexes as potential antitumor agents: solution chemistry and cytotoxic properties of some selected gold(III) compounds” (J Med Chem, 2000).

How the values were obtained:
A2780 [1] = test: cytotoxic activity toward A2780 ovarian human cell line sensitive (S) to cisplatin in experiment 3; format: functional, cell-based
Method in brief: (§1)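 Cisplatin-sensitive parental A2780/S human ovarian carcinoma cells, grown in RPMI 1640 with FBS at 37 °C under 5% CO2 and subcultured twice weekly. Exponentially growing cells were treated for 72 h, and growth inhibition was measured by sulforhodamine B assay in RPMI 1640 + 5% FBS. IC50 is the mean ± SE of ≥3 determinations, or the mean of two.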

A2780 [2] = test: cytotoxic activity toward A2780 ovarian human cell line resistant (R) to cisplatin in experiment 3; format: functional, cell-based
Method in brief: (§2)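 A2780/R human ovarian carcinoma cells, made cisplatin-resistant by repeated weekly 1-h exposure of the parental line to 50 μM cisplatin, kept in RPMI 1640 with FBS at 37 °C and 5% CO2. Exponentially growing cells were exposed to compound for 72 h, and growth was read by SRB assay in RPMI 1640 + 5% FBS. IC50 is the mean ± SE of at least three determinations, or the mean of two.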

[3] = Ratio of cytotoxic activity against resistant cell line to that of sensitive cell line; format: functional
A2780 [4] = test: cytotoxic activity toward A2780 ovarian human cell line sensitive (S) to cisplatin in experiment 1; format: functional, cell-based; method in brief: as §1
A2780 [5] = test: cytotoxic activity toward A2780 ovarian human cell line resistant (R) to cisplatin in experiment 2; format: functional, cell-based
A2780 [6] = test: cytotoxic activity toward A2780 ovarian human cell line sensitive (S) to cisplatin in experiment 2; format: functional, cell-based
A2780 [7] = test: cytotoxic activity toward A2780 ovarian human cell line sensitive (S) to cisplatin in experiment 5; format: functional, cell-based; method in brief: as §1
A2780 [8] = test: cytotoxic activity toward A2780 ovarian human cell line resistant (R) to cisplatin in experiment 5; format: functional, cell-based; method in brief: as §2
A2780 [9] = test: cytotoxic activity toward A2780 ovarian human cell line sensitive (S) to cisplatin in experiment 8; format: functional, cell-based; method in brief: as §1
A2780 [10] = test: cytotoxic activity toward A2780 ovarian human cell line resistant (R) to cisplatin in experiment 8; format: functional, cell-based; method in brief: as §2
L1210 = test: Cytotoxicity measured against L1210 cell line; format: functional, cell-based, Mus musculus
A2780 [11] = test: cytotoxic activity toward A2780 ovarian human cell line sensitive (S) to cisplatin; format: functional, cell-based; method in brief: as §1

Compound: c1cnc2c(c1)ccc1cccnc12 [PHENANTHROLINE]
- IC50 (A2780 [1]; Homo sapiens, A2780): 3.66 µM
- IC50 (A2780 [2]; Homo sapiens, A2780): 2.73 µM
- Ratio [3]: 0.75

Compound: c1ccc(-c2cccc(-c3ccccn3)n2)nc1 [TERPYRIDINE]
- IC50 (A2780 [4]; Homo sapiens, A2780): 0.125 µM
- IC50 (A2780 [5]; Homo sapiens, A2780): 0.36 µM
- Ratio [3]: 2.88

Compound: AU(TERPY) [listing 1 of 2 here]
- IC50 (A2780 [4]; a2780): 0.2 µM
- IC50 (A2780 [2]; a2780): 0.37 µM

Compound: AU(TERPY) [listing 2 of 2 here]
- Ratio [3]: 1.23

Compound: AUCL3(EN2) [listing 1 of 2 here]
- IC50 (A2780 [1]; a2780): 8.36 µM
- IC50 (A2780 [2]; a2780): 17 µM

Compound: AUCL3(EN2) [listing 2 of 2 here]
- Ratio [3]: 2.03

Compound: AUCL(DIEN) [listing 1 of 2 here]
- IC50 (A2780 [6]): 8.2 µM
- IC50 (A2780 [2]; a2780): 18.7 µM

Compound: AUCL(DIEN) [listing 2 of 2 here]
- Ratio [3]: 2.28

Compound: AUCYCLAM
- IC50 (A2780 [6]): 99 µM
- IC50 (A2780 [5]; a2780): > 120 µM

Compound: AUPHEN [listing 1 of 2 here]
- IC50 (A2780 [7]): 3.8 µM
- IC50 (A2780 [8]): 3.49 µM

Compound: AUPHEN [listing 2 of 2 here]
- Ratio [3]: 0.92

Compound: CISPLATIN [listing 1 of 2 here]
- IC50 (A2780 [9]): 1.22 µM
- IC50 (A2780 [10]): 14.2 µM
- IC50 (L1210): 2.3 µM

Compound: CISPLATIN [listing 2 of 2 here]
- Ratio [3]: 11.6

Compound: [AuCl4]-
- IC50 (A2780 [11]): 11 µM

Compound: [Pt-(dien)Cl]Cl
- IC50 (L1210): 271 µM

Compound: [Pt-(en2)]Cl2
- IC50 (L1210): 1680 µM
